Test results reported in ChEMBL document CHEMBL4330119 (J Med Chem, 2019).
The source made the active and inactive calls.

What was measured:
[1] = molecular target: Kappa-type opioid receptor (Mus musculus, UniProt P33534); assay: Displacement of [3H]-diprenorphine from mouse KOR expressed in CHO cell membranes by competitive radioligand binding assay
Method in brief: (§1)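 30 μg CHO membrane protein incubated with radioligand and varying competitor in TME buffer (50 mM Tris, 3 mM MgCl2, 0.2 mM EGTA, pH 7.4). Bound ligand separated by filtration. […] IC50 from Hill plots, converted to Ki by Cheng–Prusoff.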

[2] = molecular target: Delta-type opioid receptor (Mus musculus, UniProt P32300); assay: Displacement of [3H]-diprenorphine from mouse DOR expressed in CHO cell membranes by competitive radioligand binding assay; method in brief: as §1
[3] = molecular target: Mu-type opioid receptor (Mus musculus) (UniProt P42866); assay: Antagonist activity at mouse MOR expressed in CHO cell membranes assessed as inhibition of DAMGO-stimulated [35S]GTPgammaS binding after 90 mins relative to DAMGO; assay type: functional
Mus musculus [4] = assay: In vivo antagonist activity at MOR in Swiss Webster mouse assessed reduction in morphine-induced antinociceptive effect by measuring morphine MPE at 10 mg/kg, sc preincubated for 5 mins followed by morphine addition and measured after 20 min post morphine challenge by tail immersion test relative to control; assay type: functional
Method in brief: (§2)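 Male Swiss Webster mice, 5 per group. […] Baseline latency 2–4 s, 10 s cutoff. %MPE calculated per mouse. AD50 by least-squares linear regression, 95% CI by Bliss method.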

Mus musculus [5] = assay: Antinociceptive activity in Swiss Webster mouse at 10 mg/kg, sc measured after 20 min post dose by tail immersion test; assay type: functional, organism-based
Method in brief: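 Male Swiss Webster mice, 7–8 weeks, 5 per group. Compound given sc, tail immersed in 56 ± 0.1 °C water 20 min later. Only mice with baseline latency of 2–4 s were used. 10 s cutoff. %MPE = [(test – control)/(10 – control)] × 100.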

Mus musculus [6] = assay: In vivo antagonist activity at MOR in sc dosed Swiss Webster mouse assessed reduction in morphine-induced antinociceptive effect by measuring morphine MPE preincubated for 5 mins followed by morphine addition and measured after 20 min post morphine challenge by tail immersion test; assay type: functional; method in brief: as §2
Mus musculus [7] = assay: Induction of withdrawal symptoms in morphine-pelleted Swiss Webster mouse model assessed as dog shakes at 1 mg/kg, sc measured after 72 hrs […] for 20 mins; assay type: organism-based; details: in vivo
Method in brief: (§3)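 Withdrawal precipitated 72 h after implantation by sc compound, after 30 min habituation to an open Plexiglas chamber. Wet dog shakes, escape jumps and paw tremors counted over 20 min, five mice per group. Naloxone 1 mg/kg sc as reference.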

Mus musculus [8] = assay: Induction of withdrawal symptoms in morphine-pelleted Swiss Webster mouse model assessed as escape jumps at 1 mg/kg, sc measured after 72 hrs […] for 20 mins; assay type: organism-based; details: in vivo; method in brief: as §3
Mus musculus [9] = assay: Induction of withdrawal symptoms in morphine-pelleted Swiss Webster mouse model assessed as dog shakes at 5 mg/kg, sc measured after 72 hrs […] for 20 mins; assay type: organism-based; details: in vivo; method in brief: as §3
Mus musculus [10] = assay: Induction of withdrawal symptoms in morphine-pelleted Swiss Webster mouse model assessed as escape jumps at 5 mg/kg, sc measured after 72 hrs […] for 20 mins; assay type: organism-based; details: in vivo; method in brief: as §3
Mus musculus [11] = assay: Induction of withdrawal symptoms in morphine-pelleted Swiss Webster mouse model assessed as paw tremors […] at 5 mg/kg, sc measured after 72 hrs […] for 20 mins; assay type: organism-based; details: in vivo; method in brief: as §3
Mus musculus [12] = assay: Induction of withdrawal symptoms in morphine-pelleted Swiss Webster mouse model assessed as dog shakes at 10 mg/kg, sc measured after 72 hrs […] for 20 mins; assay type: organism-based; details: in vivo; method in brief: as §3
Mus musculus [13] = assay: Induction of withdrawal symptoms in morphine-pelleted Swiss Webster mouse model assessed as escape jumps at 10 mg/kg, sc measured after 72 hrs […] for 20 mins; assay type: organism-based; details: in vivo; method in brief: as §3
Mus musculus [14] = assay: Induction of withdrawal symptoms in morphine-pelleted Swiss Webster mouse model assessed as paw tremors […] at 10 mg/kg, sc measured after 72 hrs […] for 20 mins; assay type: organism-based; details: in vivo; method in brief: as §3
Mus musculus [15] = assay: Induction of withdrawal symptoms in morphine-pelleted Swiss Webster mouse model assessed as dog shakes at 50 to 100 mg/kg, sc measured after 72 hrs […] for 20 mins; assay type: organism-based; details: in vivo; method in brief: as §3
Mus musculus [16] = assay: Induction of withdrawal symptoms in morphine-pelleted Swiss Webster mouse model assessed as paw tremors […] at 50 to 100 mg/kg, sc measured after 72 hrs […] for 20 mins; assay type: organism-based; details: in vivo; method in brief: as §3
Mus musculus [17] = assay: Induction of withdrawal symptoms in morphine-pelleted Swiss Webster mouse model assessed as escape jumps at 50 mg/kg, sc measured after 72 hrs […] for 20 mins; assay type: organism-based; details: in vivo; method in brief: as §3
Mu-type opioid receptor [18] = molecular target: T1, Mu-type opioid receptor (Mus musculus, UniProt P42866); assay: Displacement of [3H]-naloxone from mouse MOR expressed in CHO cell membranes by competitive radioligand binding assay; method in brief: as §1
Mus musculus [19] = species on record: Mus musculus; assay: Selectivity ratio of Ki for mouse DOR expressed in CHO cell membranes to Ki for mouse MOR expressed in CHO cell membranes; assay type: cell-based
Method in brief: (§4)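 Ratio of Ki values from competition binding: 30 μg CHO membranes in TME pH 7.4, filtration. IC50 converted to Ki by Cheng–Prusoff.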

Mus musculus [20] = species on record: Mus musculus; assay: Selectivity ratio of Ki for mouse KOR expressed in CHO cell membranes to Ki for mouse MOR expressed in CHO cell membranes; assay type: cell-based; method in brief: as §4
Mu-type opioid receptor [21] = molecular target: T1, Mu-type opioid receptor; assay: Antagonist activity at mouse MOR expressed in CHO cell membranes assessed as inhibition of DAMGO-stimulated [35S]GTPgammaS binding after 90 mins; assay type: functional
Mus musculus [22] = assay: Induction of withdrawal symptoms in morphine-pelleted Swiss Webster mouse model assessed as paw tremors […] at 1 mg/kg, sc measured after 72 hrs […] for 20 mins; assay type: organism-based; details: in vivo; method in brief: as §3

Compound	Ki [1]	Ki [2]	Emax [3]	inhibition (Mus musculus [4])	also measured
CC(C)Cc1cnccc1C(=O)N[C@@H]1CC[C@@]2(O)[C@H]3Cc4ccc(O)c5c4[C@@]2(CCN3CC2CC2)[C@H]1O5	75.6 nM	149 nM	27.3%	inactive	–
N#Cc1cnccc1C(=O)N[C@@H]1CC[C@@]2(O)[C@H]3Cc4ccc(O)c5c4[C@@]2(CCN3CC2CC2)[C@H]1O5	2.74 nM	46.3 nM	26.1%	–	Activity (Mus musculus [5]): inactive; inhibition in vivo at 10 mg/kg (Mus musculus [4]): 7.8%; ED50 (Mus musculus [6]): 1.75 mg/kg; inhibition (Mus musculus [6]): Dose-dependent effect; Activity (Mus musculus [7]): Non-Toxic; Activity (Mus musculus [8]): Non-Toxic; Activity (Mus musculus [9]): Toxic; Activity (Mus musculus [10]): Toxic; Activity (Mus musculus [11]): Toxic
O=C(N[C@@H]1CC[C@@]2(O)[C@H]3Cc4ccc(O)c5c4[C@@]2(CCN3CC2CC2)[C@H]1O5)c1ccncc1F	4.8 nM	157 nM	–	–	inhibition in vivo at 10 mg/kg (Mus musculus [4]): 6.2%; ED50 (Mus musculus [6]): 2.82 mg/kg; Activity (Mus musculus [12]): Non-Toxic; Activity (Mus musculus [13]): Non-Toxic; Activity (Mus musculus [14]): Non-Toxic; Activity (Mus musculus [15]): Non-Toxic; Activity (Mus musculus [16]): Toxic; Activity (Mus musculus [17]): Non-Toxic
O=C(N[C@@H]1CC[C@@]2(O)[C@H]3Cc4ccc(O)c5c4[C@@]2(CCN3CC2CC2)[C@H]1O5)c1ccncc1C(F)(F)F	12.5 nM	61.8 nM	31.9%	inactive	Ki (Mu-type opioid receptor [18]): 0.43 nM; Ratio Ki (Mus musculus [19]): 144; Ratio Ki (Mus musculus [20]): 29.1; EC50 (Mu-type opioid receptor [21]): 1.38 nM
O=C(N[C@@H]1CC[C@@]2(O)[C@H]3Cc4ccc(O)c5c4[C@@]2(CCN3CC2CC2)[C@H]1O5)c1ccncc1[N+](=O)[O-]	4.46 nM	95.6 nM	39.1%	inactive	–
CCc1cnccc1C(=O)N[C@@H]1CC[C@@]2(O)[C@H]3Cc4ccc(O)c5c4[C@@]2(CCN3CC2CC2)[C@H]1O5	9.18 nM	42.9 nM	41.6%	inactive	–
O=C(O)c1cnccc1C(=O)N[C@@H]1CC[C@@]2(O)[C@H]3Cc4ccc(O)c5c4[C@@]2(CCN3CC2CC2)[C@H]1O5	2.43 nM	55.6 nM	29.3%	inactive	Ki (Mu-type opioid receptor [18]): 0.76 nM; Ratio Ki (Mus musculus [19]): 73.2; Ratio Ki (Mus musculus [20]): 3.2; EC50 (Mu-type opioid receptor [21]): 1.83 nM
O=C(N[C@@H]1CC[C@@]2(O)[C@H]3Cc4ccc(O)c5c4[C@@]2(CCN3CC2CC2)[C@H]1O5)c1ccncc1C1CCCCC1	3.32 nM	11.2 nM	51.6%	inactive	–
O=C(N[C@@H]1CC[C@@]2(O)[C@H]3Cc4ccc(O)c5c4[C@@]2(CCN3CC2CC2)[C@H]1O5)c1ccncc1C1CCCC1	8.16 nM	34 nM	–	inactive	–
O=C(N[C@@H]1CC[C@@]2(O)[C@H]3Cc4ccc(O)c5c4[C@@]2(CCN3CC2CC2)[C@H]1O5)c1ccncc1-c1ccccc1	3.42 nM	44.8 nM	44.4%	inactive	–
COC(=O)c1cnccc1C(=O)N[C@@H]1CC[C@@]2(O)[C@H]3Cc4ccc(O)c5c4[C@@]2(CCN3CC2CC2)[C@H]1O5	11.7 nM	137 nM	29.2%	inactive	–
C=CCN1CC[C@]23c4c5ccc(O)c4O[C@H]2C(=O)CC[C@@]3(O)[C@H]1C5 [NALOXONE]	–	–	–	–	Activity (Mus musculus [7]): Toxic; Activity (Mus musculus [8]): Toxic; Activity (Mus musculus [22]): Toxic
O=C(N[C@@H]1CC[C@@]2(O)[C@H]3Cc4ccc(O)c5c4[C@@]2(CCN3CC2CC2)[C@H]1O5)c1ccncc1C1CCCCCC1	5.16 nM	15 nM	48.3%	inactive	–
